Source: ChEMBL document CHEMBL4387749, “Naphthalene-triazolopyrimidine hybrid compounds as potential multifunctional anti-Alzheimer's agents” (Bioorg Med Chem, 2019)
Calls of active or inactive are those of the source. The calls are words filed in the database; no cut-off is given here.

What was measured:
Acetylcholinesterase = Acetylcholinesterase (Electrophorus electricus, UniProt O42275); experiment: Inhibition of electric eel Ache using acetylthiocholine iodide as substrate preincubated for 5 mins followed by substrate addition and measured after 5 mins by Ellman method
Acetylcholinesterase, sequence (O42275 whole entry): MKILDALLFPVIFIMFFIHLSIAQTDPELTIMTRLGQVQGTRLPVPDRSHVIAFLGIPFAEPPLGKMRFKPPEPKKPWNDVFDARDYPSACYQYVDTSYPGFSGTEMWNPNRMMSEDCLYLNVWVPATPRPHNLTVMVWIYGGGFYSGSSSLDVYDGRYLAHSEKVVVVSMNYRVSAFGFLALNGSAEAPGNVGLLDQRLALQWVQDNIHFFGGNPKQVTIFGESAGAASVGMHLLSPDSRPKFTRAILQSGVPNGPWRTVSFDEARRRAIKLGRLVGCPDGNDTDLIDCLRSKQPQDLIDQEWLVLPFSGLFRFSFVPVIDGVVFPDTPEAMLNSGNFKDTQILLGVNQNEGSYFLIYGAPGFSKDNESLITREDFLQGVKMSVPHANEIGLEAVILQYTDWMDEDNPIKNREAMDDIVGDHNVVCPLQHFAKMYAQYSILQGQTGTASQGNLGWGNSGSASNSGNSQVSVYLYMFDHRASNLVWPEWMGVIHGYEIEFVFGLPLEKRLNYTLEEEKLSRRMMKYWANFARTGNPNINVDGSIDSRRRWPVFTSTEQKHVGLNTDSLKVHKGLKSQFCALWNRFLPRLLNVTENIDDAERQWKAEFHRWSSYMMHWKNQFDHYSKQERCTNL

Cholinesterase = Cholinesterase (Equus caballus, UniProt P81908); experiment: Inhibition of equine serum BuChE using butyrylthiocholine iodide as substrate preincubated for 5 mins followed by substrate addition and measured after 5 mins by Ellman method
Cholinesterase, sequence (P81908 whole entry): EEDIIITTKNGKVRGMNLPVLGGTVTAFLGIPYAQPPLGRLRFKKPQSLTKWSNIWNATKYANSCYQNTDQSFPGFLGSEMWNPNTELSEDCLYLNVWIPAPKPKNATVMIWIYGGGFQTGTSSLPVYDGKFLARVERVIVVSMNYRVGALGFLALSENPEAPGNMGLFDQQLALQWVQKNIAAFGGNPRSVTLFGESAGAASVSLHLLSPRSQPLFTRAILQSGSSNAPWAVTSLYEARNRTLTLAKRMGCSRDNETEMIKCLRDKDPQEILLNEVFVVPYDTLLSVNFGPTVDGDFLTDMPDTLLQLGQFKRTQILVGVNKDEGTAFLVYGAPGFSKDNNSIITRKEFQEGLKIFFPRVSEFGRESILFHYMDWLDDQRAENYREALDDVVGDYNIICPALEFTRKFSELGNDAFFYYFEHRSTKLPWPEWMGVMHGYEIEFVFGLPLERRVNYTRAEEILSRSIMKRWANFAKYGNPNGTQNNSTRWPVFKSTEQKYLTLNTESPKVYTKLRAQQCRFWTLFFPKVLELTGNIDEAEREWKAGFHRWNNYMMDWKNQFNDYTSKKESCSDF
Summary of the method: (§1)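 Ellman method. Equine serum BuChE 0.06 U/mL (for ratio lines, electric eel AChE 0.22 U/mL) in 1 M potassium phosphate buffer. Enzyme stood 5 min with compound before 0.01 M DTNB was added, with butyrylthiocholine iodide as substrate (acetylthiocholine for AChE). Compound range 0.01–100 µM final. IC50 as mean ± SD of three independent experiments. SI = IC50 BuChE / IC50 AChE.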

[1] = biological target: T1, Amyloid-beta precursor protein (Homo sapiens, UniProt P05067); experiment: Inhibition of HFIP-pretreated self-induced amyloid beta (1 to 42) (unknown origin) aggregation at 50 uM measured after 48 hrs by ThT fluorescence assay relative to control
T1 sequence (P05067 whole entry): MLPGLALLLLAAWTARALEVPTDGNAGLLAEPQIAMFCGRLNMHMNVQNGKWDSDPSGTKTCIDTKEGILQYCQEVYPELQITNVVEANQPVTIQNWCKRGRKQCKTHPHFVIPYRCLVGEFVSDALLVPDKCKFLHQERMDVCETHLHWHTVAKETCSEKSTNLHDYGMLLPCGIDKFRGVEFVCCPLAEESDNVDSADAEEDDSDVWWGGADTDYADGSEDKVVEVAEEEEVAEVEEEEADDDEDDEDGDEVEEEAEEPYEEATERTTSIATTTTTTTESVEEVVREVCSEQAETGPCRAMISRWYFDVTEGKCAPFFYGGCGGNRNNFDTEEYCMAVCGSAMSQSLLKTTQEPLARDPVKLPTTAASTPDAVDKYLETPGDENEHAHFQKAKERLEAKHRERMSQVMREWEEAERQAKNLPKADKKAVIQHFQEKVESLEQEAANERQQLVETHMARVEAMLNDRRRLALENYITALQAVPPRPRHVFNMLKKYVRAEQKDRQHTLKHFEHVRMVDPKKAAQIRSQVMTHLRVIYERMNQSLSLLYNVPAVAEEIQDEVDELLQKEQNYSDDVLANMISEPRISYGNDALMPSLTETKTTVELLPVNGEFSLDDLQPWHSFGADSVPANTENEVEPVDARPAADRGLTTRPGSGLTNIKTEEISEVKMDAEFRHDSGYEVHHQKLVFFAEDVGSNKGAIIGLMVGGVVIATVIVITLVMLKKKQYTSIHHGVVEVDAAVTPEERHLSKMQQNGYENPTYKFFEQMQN
Summary of the method: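 Aβ1-42 pretreated with HFIP (8 mg/ml), dried under nitrogen, 5 mM stock in DMSO. Diluted in 50 mM phosphate buffer pH 7.4 to 100 µM final and incubated with or without 50 µM compound for 48 h at 37 °C. Diluted with glycine-NaOH 50 mM pH 8.0, then ThT fluorescence read. Buffer blanks included. Mean ± SD of three experiments.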

[2] = biological target: T1, Amyloid-beta precursor protein; experiment: Disaggregation of self-induced amyloid beta (1 to 42) (unknown origin) preformed fibrils measured after 24 hrs by ThT fluorescence assay relative to control
Summary of the method: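 HFIP-pretreated Aβ1-42, DMSO stock, diluted in 50 mM phosphate buffer pH 7.4 (100 µM final). Incubated 48 h at 37 °C to form fibrils, then compound or buffer added and held 24 h at 37 °C. Diluted to 200 µl with glycine-NaOH 50 mM pH 8.0, then ThT fluorescence read. Peptide-free buffer blanks with and without compound. Triplicates.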

[3] = biological target: T1, Amyloid-beta precursor protein; experiment: Inhibition of self-induced amyloid beta (1 to 42) (unknown origin) aggregation at 12.5 uM measured after 48 hrs by ThT fluorescence assay relative to control
Summary of the method: (§2)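 Aβ1-42 is pretreated with HFIP (8 mg/ml) and dried to a film under nitrogen. The film is dissolved in DMSO to a 5 mM stock. This is diluted in 50 mM phosphate buffer, pH 7.4, to 100 µM final peptide, with or without compound, and incubated at 37 °C for 48 h. Samples are then diluted with 50 mM glycine-NaOH, pH 8.0, and fibrils quantified by ThT fluorescence. Blanks without Aβ are subtracted. Values are means ± SD of three experiments.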

[4] = biological target: T1, Amyloid-beta precursor protein; experiment: Inhibition of self-induced amyloid beta (1 to 42) (unknown origin) aggregation at 25 uM measured after 48 hrs by ThT fluorescence assay relative to control; summary of the method: as §2
[5] = biological target: T1, Amyloid-beta precursor protein; experiment: Inhibition of self-induced amyloid beta (1 to 42) (unknown origin) aggregation at 75 uM measured after 48 hrs by ThT fluorescence assay relative to control; summary of the method: as §2
[6] = biological target: T1, Amyloid-beta precursor protein; experiment: Inhibition of self-induced amyloid beta (1 to 42) (unknown origin) aggregation at 100 uM measured after 48 hrs by ThT fluorescence assay relative to control; summary of the method: as §2
[7] = biological target: T1, Amyloid-beta precursor protein; experiment: Inhibition of self-induced amyloid beta (1 to 42) (unknown origin) aggregation measured after 48 hrs by ThT fluorescence assay; summary of the method: as §2
[8] = biological target: T1, Amyloid-beta precursor protein; experiment: Inhibition of self-induced amyloid beta (1 to 42) (unknown origin) aggregation at 50 uM for 48 hrs by TEM analysis
Summary of the method: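 Aβ1-42 in 50 mM phosphate buffer, pH 7.4, is incubated with or without compound at 37 °C for 48 h, with a curcumin co-incubation and a 0 h sample as comparisons. 10 µL aliquots are applied to carbon grids for 1 min at room temperature, washed with water and negatively stained with sodium phosphotungstate for 1 min. Fibrils are then imaged by transmission electron microscopy.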

[9] = Antioxidant activity assessed as trolox equivalent of AAPH-induced radical scavenging activity at 100 uM preincubated for 15 mins followed by AAPH addition and measured at 1 minute interval for 80 mins by ORAC-FL assay; assay type: functional
Summary of the method: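 ORAC-FL in 75 mM phosphate buffer, pH 7.4. Fluorescein 70 nM final was preincubated with the antioxidant 15 min at 37 °C, then AAPH 12 mM final was added. Fluorescence read every minute for 80 min (ex 485/em 520 nm). Net AUC = AUC sample minus AUC blank. Trolox calibration 1–8 µM gave Trolox equivalents. At least three independent runs, each in triplicate.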

[10] = Antioxidant activity assessed as DPPH radical scavenging activity at 50 uM preincubated for 5 mins followed by DPPH addition and measured after 30 mins by ultraviolet spectrophotometric analysis relative to control; assay type: functional
Summary of the method: (§3)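 DPPH (0.1 mM) in methanol. Test compound was added and held 5 min before DPPH, then 30 min incubation. Absorbance read at 517 nm. Scavenging % = (A1−A2)/A1×100, with A1 the control absorbance and A2 the compound absorbance. Run in triplicate in 96-well plates.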

[11] = Selectivity index, ratio of IC50 for equine serum BuChE to IC50 for electric eel Ache; summary of the method: as §1
[12] = Antioxidant activity assessed as DPPH radical scavenging activity at 10 uM preincubated for 5 mins followed by DPPH addition and measured after 30 mins by ultraviolet spectrophotometric analysis relative to control; assay type: functional; summary of the method: as §3
[13] = Antioxidant activity assessed as DPPH radical scavenging activity at 100 uM preincubated for 5 mins followed by DPPH addition and measured after 30 mins by ultraviolet spectrophotometric analysis relative to control; assay type: functional; summary of the method: as §3
[14] = biological target: T1, Amyloid-beta precursor protein; conditions: 25 uM

Structure (SMILES): O=[N+]([O-])c1cccc(C2C=C(c3cccc4ccccc34)Nc3nncn32)c1 (stereo not drawn)
- IC50 (Acetylcholinesterase): > 100000 nM
- IC50 (Cholinesterase): > 100000 nM
- inhibition [1]: 72.8%
- Activity [2]: 58.8%
- inhibition [3]: 42%
- inhibition [4]: 59.3%
- inhibition [5]: 85.8%
- inhibition [6]: 91.4%
- IC50 [7]: 17400 nM
- inhibition [8]: Active
- Activity (umolequiv/umol) [9]: 0.508
- Activity [10]: 33%

Structure (SMILES): COc1ccc(OC)c(C2C=C(c3cccc4ccccc34)Nc3nncn32)c1 (stereo not drawn)
- Ratio IC50 [11]: > 160
- IC50 (Acetylcholinesterase): 602 nM
- IC50 (Cholinesterase): > 100000 nM
- inhibition [1]: 42.1%
- Activity [2]: 47.9%
- Activity (umolequiv/umol) [9]: 0.472
- Activity [10]: 53.8%

Structure (SMILES): O=C(O)c1cc(O)c(O)c(O)c1
- Activity [12]: 66%
- Activity [13]: 95.3%

Structure (SMILES): Fc1ccc(C2C=C(c3cccc4ccccc34)Nc3nncn32)cc1 (stereo not drawn)
- Ratio IC50 [11]: 19.7
- IC50 (Acetylcholinesterase): 1910 nM
- IC50 (Cholinesterase): 39000 nM
- inhibition [1]: 85.5%
- Activity [2]: 62.6%
- inhibition [3]: 70.4%
- inhibition [4]: 82.4%
- inhibition [5]: 87.5%
- inhibition [6]: 95.4%
- IC50 [7]: 3870 nM
- inhibition [8]: Active
- Activity (umolequiv/umol) [9]: 0.347
- Activity [10]: 36.2%

Structure (SMILES): Clc1ccccc1C1C=C(c2cccc3ccccc23)Nc2nncn21 (stereo not drawn)
- Ratio IC50 [11]: 1.03
- IC50 (Acetylcholinesterase): 74 nM
- IC50 (Cholinesterase): 76 nM
- inhibition [1]: 40.4%
- Activity (umolequiv/umol) [9]: 0.39
- Activity [10]: 15.5%

Structure (SMILES): c1coc(-c2cc(-c3cccc4ccccc34)nc3nncn23)c1
- Ratio IC50 [11]: 37.7
- IC50 (Acetylcholinesterase): 14 nM
- IC50 (Cholinesterase): 528 nM
- inhibition [1]: 12.1%
- Activity (umolequiv/umol) [9]: 0.101
- Activity [10]: 20.4%

Structure (SMILES): c1ccc(-c2cc(-c3cccc4ccccc34)nc3nncn23)cc1
- Ratio IC50 [11]: > 168
- IC50 (Acetylcholinesterase): 597 nM
- IC50 (Cholinesterase): > 100000 nM
- inhibition [1]: inactive
- Activity (umolequiv/umol) [9]: 0.301
- Activity [10]: 18.8%

Structure (SMILES): Clc1ccc(C2C=C(c3cccc4ccccc34)Nc3nncn32)cc1 (stereo not drawn)
- Ratio IC50 [11]: 2.42
- IC50 (Acetylcholinesterase): 371 nM
- IC50 (Cholinesterase): 900 nM
- inhibition [1]: inactive
- Activity (umolequiv/umol) [9]: 0.268
- Activity [10]: 19.2%

Structure (SMILES): COc1ccc(C2C=C(c3cccc4ccccc34)Nc3nncn32)cc1 (stereo not drawn)
- Ratio IC50 [11]: 17.4
- IC50 (Acetylcholinesterase): 8.6 nM
- IC50 (Cholinesterase): 150 nM
- inhibition [1]: 31.2%
- Activity (umolequiv/umol) [9]: 0.446
- Activity [10]: 35%

Structure (SMILES): COc1cc(/C=C/C(=O)CC(=O)/C=C/c2ccc(O)c(OC)c2)ccc1O
- inhibition [14]: Active

Structure (SMILES): COc1ccc(-c2cc(-c3cccc4ccccc34)nc3nncn23)cc1OC
- Ratio IC50 [11]: > 33.4
- IC50 (Acetylcholinesterase): 3000 nM
- IC50 (Cholinesterase): > 100000 nM
- inhibition [1]: 36.6%
- Activity (umolequiv/umol) [9]: 0.234
- Activity [10]: 27.9%

Structure (SMILES): CN(C)c1ccc(-c2cc(-c3cccc4ccccc34)nc3nncn23)cc1
- Ratio IC50 [11]: 166
- IC50 (Acetylcholinesterase): 126 nM
- IC50 (Cholinesterase): 20900 nM
- inhibition [1]: 43.1%
- Activity [2]: 54.5%
- Activity (umolequiv/umol) [9]: 0.171
- Activity [10]: 21.3%
